Where two headings read alike, the source gives them in different places.
Assays:
[1] = biological target: T1, recombinant human DNase I (Homo sapiens, UniProt P24855); experiment: High-throughput DNase I screening assay; format: biochemical; conditions: for Type of inhibition according to Lineweaver–Burk plots: DNase I
T1 sequence (P24855 23-282): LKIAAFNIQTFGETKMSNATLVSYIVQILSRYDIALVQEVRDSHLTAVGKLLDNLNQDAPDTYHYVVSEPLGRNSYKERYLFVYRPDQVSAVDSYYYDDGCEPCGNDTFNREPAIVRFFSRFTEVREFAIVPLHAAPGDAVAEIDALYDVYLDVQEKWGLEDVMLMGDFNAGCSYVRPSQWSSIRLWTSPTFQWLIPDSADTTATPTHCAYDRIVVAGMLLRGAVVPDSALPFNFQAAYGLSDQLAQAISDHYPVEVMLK

DNase II = biological target: T2, DNase II (Sus scrofa, UniProt O62855); experiment: HTS fluorescent probe assay with DNase II; format: biochemical; conditions: DNase II 3.32 nM, pH 5.0; compared with DNase I
T2 sequence (O62855 22-364): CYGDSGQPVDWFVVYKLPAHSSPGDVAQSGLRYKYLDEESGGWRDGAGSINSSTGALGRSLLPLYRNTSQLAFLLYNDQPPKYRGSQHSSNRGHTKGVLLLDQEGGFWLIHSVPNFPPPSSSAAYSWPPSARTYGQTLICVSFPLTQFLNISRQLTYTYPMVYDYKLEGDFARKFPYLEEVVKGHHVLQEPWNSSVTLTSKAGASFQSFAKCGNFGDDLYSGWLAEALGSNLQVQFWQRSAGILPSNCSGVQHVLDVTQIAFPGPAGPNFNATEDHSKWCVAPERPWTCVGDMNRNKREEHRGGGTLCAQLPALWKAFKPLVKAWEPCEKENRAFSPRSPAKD

recombinant murine EndoG = biological target: T3, recombinant murine EndoG (Mus musculus, UniProt O08600); experiment: HTS fluorescent probe assay with EndoG; format: biochemical; conditions: EndoG 0.14 μM; compared with DNase I
T3 sequence (O08600 45-294): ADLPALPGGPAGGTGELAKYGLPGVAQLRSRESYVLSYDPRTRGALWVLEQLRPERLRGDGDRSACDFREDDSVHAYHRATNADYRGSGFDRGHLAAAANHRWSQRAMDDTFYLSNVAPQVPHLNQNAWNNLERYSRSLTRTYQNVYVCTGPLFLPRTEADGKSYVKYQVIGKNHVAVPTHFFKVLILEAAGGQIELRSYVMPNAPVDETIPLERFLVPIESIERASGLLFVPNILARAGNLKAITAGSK
Outline: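 Fluorescence was read kinetically at 37 °C, and mean velocity (mRFU/min) was taken over 20 min after background subtraction. Activity was expressed as a percentage of the DMSO control.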

micrococcal nuclease = micrococcal nuclease (Staphylococcus aureus, UniProt P00644); experiment: Plasmid incision assay; format: biochemical, bacterial; conditions: 10 μM
Outline: (§1)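 Plasmid incision: 1 μg pECFP plasmid in 2 mM CaCl₂, 5 mM MgCl₂, 10 mM Tris-HCl pH 7.4, 0.5 mM DTT, test compound in DMSO (1% final), nuclease added, 1 h at 37 °C. The reaction was stopped with SDS/EDTA and run on a 1% agarose TAE gel at 7 V/cm for 35 min. Ethidium bromide-stained supercoiled band was quantified densitometrically.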

Benzonase = Benzonase (Serratia marcescens, UniProt P13717); experiment: Plasmid incision assay; format: biochemical, bacterial; conditions: 10 μM
Sequence of Benzonase (P13717 22-266): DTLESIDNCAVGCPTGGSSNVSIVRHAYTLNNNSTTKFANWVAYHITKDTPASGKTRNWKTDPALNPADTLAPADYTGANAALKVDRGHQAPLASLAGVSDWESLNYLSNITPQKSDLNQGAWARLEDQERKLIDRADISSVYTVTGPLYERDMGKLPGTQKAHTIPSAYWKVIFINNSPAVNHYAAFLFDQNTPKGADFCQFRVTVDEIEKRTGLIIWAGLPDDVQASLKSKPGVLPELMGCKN
Outline: as §1

RNase A = biological target: T4, RNase A (Bos taurus, UniProt P61823); experiment: Ribonuclease A Detection kit; format: biochemical; conditions: 1 μM and 100 μM
T4 sequence (P61823 27-150): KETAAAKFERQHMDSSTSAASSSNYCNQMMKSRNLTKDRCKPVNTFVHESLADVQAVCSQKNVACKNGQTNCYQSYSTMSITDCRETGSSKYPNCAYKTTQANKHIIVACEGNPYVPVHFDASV

protease = experiment: Protease Fluorescent Detection kit; format: biochemical; conditions: 1 μM and 100 μM
SOD = SOD Determination kit; format: biochemical; conditions: 1 μM and 100 μM
NRK-52E cells [2] = experiment: Cell death assay; format: cell-based, rat; conditions: for Protection against cisplatin-induced cell death (LDH release): cisplatin 60 μM, 24 h; for Cytotoxicity of the inhibitor: highest concentration tested
Outline: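 NRK-52E rat tubular epithelial cells were grown in DMEM with 5% FBS at 37 °C, 5% CO₂, and used within 1 d after confluence. Cells were seeded at 8000–10,000 per well, grown 24 h, then pre-incubated 2 h with serial dilutions of test compound. Cisplatin 60 μM was added, and LDH release was measured after 24 h with a CytoTox96 kit. Mean ± SD, n = 4.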

NRK-52E cells [3] = experiment: TUNEL assay of cisplatin-induced DNA fragmentation; format: cell-based, rat; conditions: inhibitor 100 μM, 24 h cisplatin 60 μM
Outline: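 Cells were exposed to cisplatin for 24 h in the presence of test compound at 100 μM, fixed in 5% formalin, TUNEL-stained with an in situ cell death detection kit, and counterstained with DAPI. Green-channel mean optical density for TUNEL-positive DNA damage was recorded over 10 independent fields per subset. Mean ± SD, n = 4.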

EndoG [4] = experiment: EndoG protein expression by quantitative immunohistochemistry; format: cell-based, rat; conditions: NRK-52E cells, cisplatin 60 μM
Outline: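 NRK-52E cells were fixed in 5% formalin and stained with rabbit anti-EndoG (1:200 in 0.5% BSA, 0.05% Tween-20, PBS), then AlexaFluor 647 anti-rabbit IgG (1:400), with DAPI counterstain. The control omitted the primary antibody. Red-channel mean optical density was recorded over 10 independent fields per subset. Mean ± SD, n = 4.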

EndoG [5] = experiment: EndoG mRNA expression by real-time RT-PCR; format: cell-based, rat; conditions: NRK-52E cells, cisplatin
Solubility in water = format: physicochemical
LDH = conditions: 1 μM and 100 μM
[6] = read-out: IC50 against DNase I, DNase I 1.72 nM, 37 °C, HTS assay

O=C(O)CN(CCN(CC(=O)O)CC(=O)O)CC(=O)O [EDTA, ethylenediaminetetraacetic acid, reference compound]
IC50 [1]: 190 µM

[Cl-].[Cl-].[Zn+2] [ZnCl2, reference compound]
IC50 [1, 6]: 18 µM

1,4-phenylene-bis-aminoguanidine hydrochloride [JR-132]
Type of inhibition according to Lineweaver–Burk plots [1]: competitive inhibitors | IC50 [1, 6]: 2.73 µM | Suppression of DNase II activity (DNase II): suppress the activity | Suppression of EndoG activity (recombinant murine EndoG): suppress the activity | Inhibition of micrococcal nuclease (PIA) (micrococcal nuclease): absence of inhibition | Inhibition of Benzonase (PIA) (Benzonase): absence of inhibition | Inhibition of RNase A (RNase A): no inhibition activity was observed | Inhibition of protease (protease): no inhibition activity was observed | Inhibition of SOD (SOD): no inhibition activity was observed | Protection against cisplatin-induced cell death (LDH release) (NRK-52E cells [2]): some protection against cisplatin-induced cell death | Cytotoxicity of the inhibitor (NRK-52E cells [2]): significant cytotoxicity | Inhibition of cisplatin-induced DNA fragmentation (TUNEL) (NRK-52E cells [3]): marked inhibition | EndoG protein expression (EndoG [4]): significantly decreased | EndoG mRNA expression (EndoG [5]): significantly decreased | Solubility in water (Solubility in water): unlimited solubility in water | Inhibition of LDH (LDH): no inhibition activity was observed

1,3-phenylene-bis-aminoguanidine hydrochloride [IG-17]
Type of inhibition according to Lineweaver–Burk plots [1]: competitive inhibitors | IC50 [1, 6]: 8.93 µM | Suppression of DNase II activity (DNase II): suppress the activity | Suppression of EndoG activity (recombinant murine EndoG): suppress the activity | Inhibition of micrococcal nuclease (PIA) (micrococcal nuclease): absence of inhibition | Inhibition of Benzonase (PIA) (Benzonase): absence of inhibition | Inhibition of RNase A (RNase A): no inhibition activity was observed | Inhibition of protease (protease): no inhibition activity was observed | Inhibition of SOD (SOD): no inhibition activity was observed | Protection against cisplatin-induced cell death (LDH release) (NRK-52E cells [2]): some protection against cisplatin-induced cell death | Cytotoxicity of the inhibitor (NRK-52E cells [2]): significant cytotoxicity | Inhibition of cisplatin-induced DNA fragmentation (TUNEL) (NRK-52E cells [3]): marked inhibition | EndoG protein expression (EndoG [4]): lower than the control level | Solubility in water (Solubility in water): unlimited solubility in water | Inhibition of LDH (LDH): no inhibition activity was observed
